Published values of several laboratories.
Each line is one published result; the experiments were not run side by side.
DHFR: Dihydrofolate reductase (DHFR, Homo sapiens, UniProt P00374)
Tmem97: Sigma intracellular receptor 2 (Tmem97, Rattus norvegicus, UniProt Q5U3Y7)

| Structure (SMILES) | target | effect on | action | technique | concentration | endpoint | result |
| --- | --- | --- | --- | --- | --- | --- | --- |
| COc1cc([C@@H]2c3cc4c(cc3[C@@H](O[C@@H]3O[C@@H]5CO[C@@H](C)O[C@H]5[C@H](O)[C@H]3O)[C@H]3COC(=O)[C@H]23)OCO4)cc(OC)c1O | DNA topoisomerase 2-alpha (TOP2A, Homo sapiens, UniProt P11388) | enzyme activity | inhibitor | – | 7.8 µM | inhibition | 89.5% |
| Cc1cc([C@@H](C)Nc2ccccc2C(=O)O)c2nc(N3CCC(F)(F)CC3)c(C#N)c(=O)n2c1 | Serine/threonine-protein kinase PLK1 (PLK1, Homo sapiens, UniProt P53350) | binding | – | competition with immobilised ligand | 1 µM | remaining binding | 100% |
| CC(C)OC(=O)CNc1cccc(CN(Cc2ccc(-n3cccn3)cc2)S(=O)(=O)c2cccnc2)n1 | Rho-associated protein kinase 2 (ROCK2, Homo sapiens, UniProt O75116) | enzyme activity | inhibitor | – | 10 µM | inhibition | ≥ 50% |
| Cc1ccc(NC(=S)NN=Cc2ccc(N3CCCCC3)cc2)cc1 | DHFR | enzyme activity | inhibitor | – | 500 µM | inhibition | 84.4% |
| C[C@H]1c2nc3ccccc3c(-c3ccccc3)c2[C@H]2C[C@@H]1N(Cc1ccccc1)C[C@]2(C)O | Tmem97 | ligand displacement | – | radioligand | 1 µM | inhibition | 0% |
| Cc1ccc(CNC(=S)NN=Cc2ccc(N3CCCCC3)cc2)cc1 | DHFR | enzyme activity | inhibitor | – | 500 µM | inhibition | 81.4% |
| C=CC(=O)N1CCC(COCC(=O)N2CCN(c3nc(-c4cnc(N)nc4C(F)F)nc(N4CCOC[C@@H]4C)n3)CC2)CC1 | Calcium/calmodulin-dependent protein kinase type II subunit alpha (CAMK2A, Homo sapiens, UniProt Q9UQM7) | binding | – | competition with immobilised ligand | 1 µM | remaining binding | 100% |
| COc1cc(-c2cncc3c2CN(C)Cc2cc(N4CCNCC4)ccc2-3)cc(OC)c1OC | Serine/threonine-protein kinase MRCK gamma (CDC42BPG, Homo sapiens, UniProt Q6DT37) | enzyme activity | inhibitor | – | 1 µM | remaining activity | 102% |
| S=C(NN=Cc1ccc(N2CCCCC2)cc1)Nc1cccc(Br)c1 | DHFR | enzyme activity | inhibitor | – | 500 µM | inhibition | 83.7% |
| CNc1ncc2c(/C=C/C(=O)N3CCC(OC)CC3)nn(Cc3cccc(C(F)(F)F)c3)c2n1 | Activin receptor type-2B (ACVR2B, Homo sapiens, UniProt Q13705) | enzyme activity | inhibitor | radiometric | 1 µM | remaining activity | 119% |
| Cc1cccc(C)c1NC(=S)NN=Cc1ccc(N2CCCCC2)cc1 | DHFR | enzyme activity | inhibitor | – | 500 µM | inhibition | 87.5% |
| COc1ccc2[nH]c3c(c2c1)[C@H]1C[C@@H]([C@H]3C)N(Cc2ccccc2)C[C@]1(C)O | Tmem97 | ligand displacement | – | radioligand | 1 µM | inhibition | 0% |
